Experimental data published in publication PMC3042036 (Pharmacological research : the official journal of the …, 2010).

What was measured:
[1] = Plasma and brain compound concentrations after i.p. administration to mice; format: in vivo, mice (B6C3F1); conditions: for concentration at 2 h / Kp at 2 h: 5 mg/kg; for Plasma drug level / Brain drug level / B/P (Brain-to-Plasma ratio): mice; for B/P (Brain-to-Plasma ratio): total drug
How it was run: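 Male B6C3F1 mice are dosed i.p. with test compound in DMSO. Brains are sonicated in 10 mM ammonium acetate, pH 5.7 (1:2 w/v). Plasma comes from blood collected with EDTA and spun 10 min at 4500g, 4°C. Each 50 μl aliquot is precipitated with 0.2 ml acetonitrile and spun at 15,000g. Supernatants are quantified by LC-MS/MS.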

[2] = tested on: acetyl-tubulin in PC12 cells; test: Acetyl-tubulin levels in PC12 cells; format: cell-based; conditions: 24 hours treatment, increasing concentrations
brain acetyl-tubulin = test: Brain acetyl-tubulin ELISA after administration to mice; format: in vivo, mice (B6C3F1); conditions: for Brain acetyl-tubulin relative to vehicle: 16 hours after dosing
How it was run: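 Young male B6C3F1 mice (2–3 months) get a single i.p. dose of test compound in DMSO (~40 μl, scaled to body weight), n=3–6 per group. Brain hemispheres are sonicated 1:5 w/v in RIPA with protease inhibitors and trichostatin A. Sandwich ELISA uses 12G10 α-tubulin capture and HRP-acetyl-tubulin detection at 450 nm. Inputs run from 60 to 2.2 ng/μl in duplicate and are fit to the vehicle input curve.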

[3] = tested on: optic nerve (ON) acetyl-tubulin; test: Optic nerve acetyl-tubulin ELISA after administration to mice; format: in vivo, mice (B6C3F1); conditions: 1, 3 and 10 mg/kg i.p., 16 hours after dosing
How it was run: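 Male B6C3F1 mice (2–3 months, n=3/treatment) get a single i.p. dose of test compound in DMSO, volume scaled to body weight. Optic nerves are taken 16 hours later and sonicated 1:5 w/v in RIPA with inhibitors. Acetyl-tubulin is measured by α-tubulin-capture/HRP-acetyl-tubulin ELISA at 450 nm, using duplicate serial inputs. Values are read off a vehicle-control input curve and normalized to vehicle mice.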

[4] = tested on: Tg mice that express human tau; conditions: cited from earlier work
P-gp (human MDR1) = P-gp (human MDR1) (Homo sapiens, UniProt P08183); test: MDCK-MDR bi-directional permeability assay; conditions: dog, MDCK-MDR1, pH 7.4
Sequence of P-gp (human MDR1) (P08183 whole entry): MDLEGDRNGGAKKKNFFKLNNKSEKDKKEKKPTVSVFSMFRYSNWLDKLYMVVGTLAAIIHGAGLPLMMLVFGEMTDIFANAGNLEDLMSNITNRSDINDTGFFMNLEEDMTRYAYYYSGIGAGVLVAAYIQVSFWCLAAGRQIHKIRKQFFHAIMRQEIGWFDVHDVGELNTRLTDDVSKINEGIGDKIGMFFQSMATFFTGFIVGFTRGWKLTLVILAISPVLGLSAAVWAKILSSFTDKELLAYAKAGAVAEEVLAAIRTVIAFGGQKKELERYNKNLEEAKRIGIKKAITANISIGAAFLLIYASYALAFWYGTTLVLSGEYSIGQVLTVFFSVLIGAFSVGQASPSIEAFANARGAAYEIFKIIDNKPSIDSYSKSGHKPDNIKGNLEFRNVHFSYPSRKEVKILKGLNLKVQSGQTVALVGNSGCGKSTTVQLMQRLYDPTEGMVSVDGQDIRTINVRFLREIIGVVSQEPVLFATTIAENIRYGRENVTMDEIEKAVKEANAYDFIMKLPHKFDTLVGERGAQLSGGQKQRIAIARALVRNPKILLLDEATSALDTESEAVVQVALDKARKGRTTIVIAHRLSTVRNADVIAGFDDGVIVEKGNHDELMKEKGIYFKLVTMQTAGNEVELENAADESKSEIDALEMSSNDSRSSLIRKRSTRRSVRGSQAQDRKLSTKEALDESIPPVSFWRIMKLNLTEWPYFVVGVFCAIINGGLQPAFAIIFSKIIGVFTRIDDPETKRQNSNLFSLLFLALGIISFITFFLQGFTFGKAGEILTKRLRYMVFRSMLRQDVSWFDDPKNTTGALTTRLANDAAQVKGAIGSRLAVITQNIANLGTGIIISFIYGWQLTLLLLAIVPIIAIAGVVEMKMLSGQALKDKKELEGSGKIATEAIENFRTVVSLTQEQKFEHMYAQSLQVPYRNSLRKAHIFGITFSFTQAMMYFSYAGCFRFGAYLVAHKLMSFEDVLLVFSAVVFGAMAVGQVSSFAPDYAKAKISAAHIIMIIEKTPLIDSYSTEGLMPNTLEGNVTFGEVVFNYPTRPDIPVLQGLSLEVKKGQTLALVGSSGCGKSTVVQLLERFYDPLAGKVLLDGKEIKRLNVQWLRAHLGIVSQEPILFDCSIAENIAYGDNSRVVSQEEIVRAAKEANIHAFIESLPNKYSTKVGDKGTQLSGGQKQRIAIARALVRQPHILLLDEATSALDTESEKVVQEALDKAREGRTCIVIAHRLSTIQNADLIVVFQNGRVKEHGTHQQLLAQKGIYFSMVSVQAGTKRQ

[5] = target: T1, Pgp (human MDR1) in MDCK-MDR cells (Homo sapiens, UniProt P08183); test: MDCK-MDR bi-directional permeability assay; conditions: 5 μM test compound; for Papp (A-B) / Papp (B-A): pH 7.4
T1 sequence (P08183 whole entry): as above

[6] = target: T1, Pgp (human MDR1) in MDCK-MDR cells; test: Inhibition of Pgp-mediated transport of digoxin in MDCK-MDR cells; conditions: 10 μM digoxin + 5 μM test compound
[7] = male, B6C3F1, mouse, brain, intraperitoneal, 3 mg/kg
[8] = male, B6C3F1, mouse, brain, ip, 10 mg/kg
[9] = male, B6C3F1, mouse, brain/plasma, ip
[10] = male, B6C3F1, mouse, plasma, ip

| Structure (SMILES) | concentration at 2 h ([1]; male, B6C3F1, mouse, brain, ip) | concentration at 24 h [1, 8] | Kp at 2 h [1, 9] | concentration at 2 h [1, 10] | Plasma drug level ([1]; i.p. 10 mg/kg, 24 hours) | ON acetyl-tubulin relative to vehicle (in words) [3] | Brain drug level ([1]; i.p. 5 mg/kg, 2 hours) | Plasma drug level ([1]; i.p. 5 mg/kg, 2 hours) | B/P (Brain-to-Plasma ratio) ([1]; i.p. 5 mg/kg, 2 hours) | Brain drug level ([1]; i.p. 10 mg/kg, 24 hours) | Papp (A-B) [5] | Papp (B-A) [5] | other results |
| --- | --- | --- | --- | --- | --- | --- | --- | --- | --- | --- | --- | --- | --- |
| C/C1=C/C[C@@H](/C(C)=C/c2csc(C)n2)OC(=O)C[C@H](O)C(C)(C)C(=O)[C@H](C)[C@@H](O)[C@@H](C)CCC1 [CNDR-66, Epothilone D] | 109 ng/g | 64 ng/g | 7.6 | 14 ng/mL | BLD | elevation of acetyl-tubulin at all doses |  |  |  |  |  |  | Brain elimination half-life compared with plasma ([1]; full pharmacokinetic analysis, data not shown): far exceeded that observed in the plasma; concentration at 7 days [1, 7]: 8.3 ng/g; concentration at 10 days [1, 7]: 1.8 ng/g; Amount of acetyl-tubulin in PC12 cells [2]: significant concentration-dependent increase; Brain acetyl-tubulin levels (brain acetyl-tubulin; single 1 mg/kg, 7 days after dosing): significant increase of brain acetyl-tubulin; Brain acetyl-tubulin levels (brain acetyl-tubulin; single 3 mg/kg, 6 and 10 days after dosing): increased acetyl-tubulin levels; Brain acetyl-tubulin levels (brain acetyl-tubulin; single 3 mg/kg, 7 days after dosing): increase of acetyl-tubulin; Brain acetyl-tubulin levels (brain acetyl-tubulin; single 3 mg/kg, 14 days after dosing): statistically insignificant change; Brain acetyl-tubulin levels (brain acetyl-tubulin; single 6 mg/kg, 7 days after dosing, compared with 3 mg/kg): not further increased; Effect in Tg mice that express mutant human tau [4]: improve CNS axonal integrity, MT density and cognitive performance; Papp A→B at 2 h, 5 µM (P-gp (human MDR1)): 30 ×10⁻⁶ cm/s; Papp B→A at 2 h, 5 µM (P-gp (human MDR1)): 46.8 ×10⁻⁶ cm/s; efflux ratio at 2 h, 5 µM (P-gp (human MDR1)): 1.6; Efflux Ratio (B-A)/(A-B) [5]: near unity; Inhibition of Pgp transport of digoxin (in words) [6]: potent inhibitor of Pgp transport |
| C/C1=C/C[C@@H](/C(C)=C/c2csc(CO)n2)OC(=O)C[C@H](O)C(C)(C)C(=O)[C@H](C)[C@@H](O)[C@@H](C)/C=C/C1 [CNDR-88] |  |  |  |  | 6.1 ng/mL | neither CNDR-86 nor CNDR-88 elicited a change at any dose | 30 ng/g | 12 ng/mL | 2.6 | 45 ng/g | 0.8 10^−6 cm/s | 58.6 10^−6 cm/s | B/P (Brain-to-Plasma ratio) ([1]; i.p. 10 mg/kg, 24 hours): 7.3 |
| C/C1=C/C[C@@H](/C(C)=C/c2csc(CO)n2)OC(=O)C[C@H](O)C(C)(C)C(=O)[C@H](C)[C@@H](O)[C@@H](C)CCC1 [CNDR-89, 12,13-desoxy-epothilone F] |  |  |  |  | BLD | only resulted in an increase of the stabilized MT biomarker at 10 mg/kg | 24 ng/g | 6.8 ng/mL | 3.5 | 13 ng/g | 2.3 10^−6 cm/s | 63 10^−6 cm/s | Brain acetyl-tubulin relative to vehicle (brain acetyl-tubulin; 3 mg/kg i.p.): increase of acetyl-tubulin relative to vehicle; Brain acetyl-tubulin relative to vehicle (brain acetyl-tubulin; 10 mg/kg i.p.): no effect |
| C/C(=C\c1csc(C)n1)[C@@H]1C[C@@H]2O[C@]2(C)CCC[C@H](C)[C@H](O)[C@@H](C)C(=O)C(C)(C)[C@@H](O)CC(=O)N1 [CNDR-90, ixabepilone, reference compound] | 142 ng/g | 107 ng/g | 0.4 | 319 ng/mL |  |  |  |  |  |  |  |  | Kp at 24 h ([1]; male, B6C3F1, mouse, brain/plasma, ip, 10 mg/kg): 2.6; concentration at 24 h ([1]; male, B6C3F1, mouse, plasma, ip, 10 mg/kg): 41 ng/mL |
| CC(=O)O[C@H]1C(=O)[C@@]2(C)[C@H]([C@H](OC(=O)c3ccccc3)[C@]3(O)C[C@H](OC(=O)[C@H](O)[C@@H](NC(=O)c4ccccc4)c4ccccc4)C(C)=C1C3(C)C)[C@]1(OC(C)=O)CO[C@@H]1C[C@@H]2O [Paclitaxel, reference compound] | 85 ng/g |  |  | 1290 ng/mL |  |  |  |  | 0.07 |  |  |  | Effect in Tg mice that over-express human tau ([4]; drug absorption at peripheral neuromuscular junctions): increased MT density and marked improvement in motor function |
